Data published in ChEMBL document CHEMBL1142065, “In vitro and in vivo activities of a new cephalosporin, FR264205, against Pseudomonas aeruginosa” (2007).
Values after ≈ are worked out from the molar mass of the structure shown. Active and inactive are the calls of the source. No cut-off for these calls is given here.

Legend:
[1] = system: Pseudomonas aeruginosa; test: Antibacterial activity against ciprofloxacin-resistant Pseudomonas aeruginosa; format: functional
Summary of the method: (§1)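 Agar dilution MIC per NCCLS (CLSI) M7-A7 on Mueller-Hinton agar with twofold serial drug dilutions. Inoculum 10^4 CFU per spot, aerobic incubation 18 to 20 h at 35°C. MIC is the lowest concentration preventing visible growth.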

[2] = system: Pseudomonas aeruginosa; test: Antibacterial activity against imipenem-resistant Pseudomonas aeruginosa; format: functional; summary of the method: as §1
[3] = system: Pseudomonas aeruginosa; test: Antibacterial activity against ceftazidime-resistant Pseudomonas aeruginosa; format: functional; summary of the method: as §1
[4] = system: Pseudomonas aeruginosa; test: Antibacterial activity against Pseudomonas aeruginosa; format: functional; summary of the method: as §1
[5] = system: Pseudomonas aeruginosa; test: Efficacy against Pseudomonas aeruginosa 93 assessed as reduction in bacterial counts in mouse urinary tract infection model at 0.5 mg/kg; format: functional, organism-based; design: dose 0.5 mg/kg; conditions: Urine
Summary of the method: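 Female ICR mice (4 weeks) were denied water 1 day. Under pentobarbital anesthesia they received 4.32 log10 CFU of strain 93 via the […], which was then clamped 5 h. Dosed sc at 5 h post-challenge plus twice daily for 2 days. Bilateral kidney viable counts taken the day after last treatment; 6 mice/dose.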

[6] = system: Escherichia coli; test: Antibacterial activity against Escherichia coli C600 expressing TEM2; format: functional
Summary of the method: (§2)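 MIC by agar dilution (CLSI M7-A7) on Mueller-Hinton agar with twofold serial drug dilutions; 10^4 CFU spotted per spot; aerobic incubation 18 to 20 h at 35°C; MIC read as lowest concentration preventing visible growth.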

[7] = system: Escherichia coli; test: Antibacterial activity against Escherichia coli C600 expressing ESBL TEM4; format: functional; summary of the method: as §2
[8] = system: Pseudomonas aeruginosa; test: Reduction in susceptibility against Pseudomonas aeruginosa PAO1 after single passage; format: functional, organism-based
Summary of the method: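 PAO1 passaged daily for five consecutive days in fresh Mueller-Hinton broth with twofold drug dilution series. Each next inoculum came from the tube at one-fourth the MIC. MIC change was followed across passages.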

[9] = system: Pseudomonas aeruginosa; test: Antibacterial activity against Pseudomonas aeruginosa KG4545 producing MexXY efflux pump; format: functional; summary of the method: as §1
[10] = system: Escherichia coli; test: Antibacterial activity against Escherichia coli C600 expressing OXA1; format: functional; summary of the method: as §2
[11] = system: Escherichia coli; test: Antibacterial activity against Escherichia coli C600 expressing ESBL TEM5; format: functional; summary of the method: as §2
[12] = system: Pseudomonas aeruginosa; test: Antibacterial activity against Pseudomonas aeruginosa FP1380 expressing constitutive AmpC; format: functional; summary of the method: as §2
[13] = system: Escherichia coli; test: Antibacterial activity against Escherichia coli C600 expressing ESBL TEM8; format: functional; summary of the method: as §2
[14] = system: Escherichia coli; test: Antibacterial activity against Escherichia coli C600 expressing ESBL TEM6; format: functional; summary of the method: as §2
[15] = system: Escherichia coli; test: Antibacterial activity against Escherichia coli C600 expressing ESBL SHV3; format: functional; summary of the method: as §2
[16] = system: Pseudomonas aeruginosa; test: Efficacy against Pseudomonas aeruginosa 93 pulmonary infection in mouse assessed as reduction in bacterial counts at 10 mg/kg, sc; format: functional, organism-based; design: dose 10 mg/kg
Summary of the method: (§3)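 Male ICR mice (4 weeks), made neutropenic with cyclophosphamide 200 mg/kg ip 4 days before infection. Under pentobarbital anesthesia (50 mg/kg iv) they were challenged intranasally with 3.30 log10 CFU of strain 93, grown on tryptic soy agar 35°C 20 h and suspended in saline. Dosed sc twice daily for 3 days from 3 h post-infection. Lung viable counts taken the day after last dose; 6 mice/dose.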

[17] = system: Escherichia coli; test: Antibacterial activity against Escherichia coli C600 expressing ESBL SHV4; format: functional; summary of the method: as §2
[18] = system: Escherichia coli; test: Antibacterial activity against Escherichia coli C600 expressing ESBL OXA2; format: functional; summary of the method: as §2
[19] = system: Pseudomonas aeruginosa; test: Antibacterial activity against Pseudomonas aeruginosa 22029 expressing metallo beta lactamase; format: functional; summary of the method: as §1
[20] = system: Escherichia coli; test: Antibacterial activity against Escherichia coli C600; format: functional; summary of the method: as §2
[21] = system: Escherichia coli; test: Antibacterial activity against Escherichia coli C600 expressing ESBL CTX-M3; format: functional; summary of the method: as §2
[22] = system: Pseudomonas aeruginosa; test: Antibacterial activity against Pseudomonas aeruginosa PAO4069 expressing inducible AmpC; format: functional; summary of the method: as §1
[23] = system: Escherichia coli; test: Antibacterial activity against Escherichia coli C600 expressing ESBL TEM7; format: functional; summary of the method: as §2
[24] = system: Escherichia coli; test: Antibacterial activity against Escherichia coli C600 expressing SHV1; format: functional; summary of the method: as §2
[25] = system: Pseudomonas aeruginosa; test: Antibacterial activity against Pseudomonas aeruginosa PAO4222; format: functional; summary of the method: as §1
[26] = system: Pseudomonas aeruginosa; test: Antibacterial activity against Pseudomonas aeruginosa PAO1; format: functional; summary of the method: as §1
[27] = system: Pseudomonas aeruginosa; test: Antibacterial activity against Pseudomonas aeruginosa KG2212 producing MexAB-OprM efflux pump; format: functional; summary of the method: as §1
[28] = system: Escherichia coli; test: Antibacterial activity against Escherichia coli C600 expressing ESBL TEM9; format: functional; summary of the method: as §2
[29] = system: Pseudomonas aeruginosa; test: Antibacterial activity against Pseudomonas aeruginosa PAO1456 expressing constitutive AmpC; format: functional; summary of the method: as §1
[30] = system: Pseudomonas aeruginosa; test: Antibacterial activity against Pseudomonas aeruginosa KG3056 producing MexCD-OprJ efflux pump; format: functional; summary of the method: as §1
[31] = system: Escherichia coli; test: Antibacterial activity against Escherichia coli C600 expressing TEM1; format: functional; summary of the method: as §2
[32] = system: Escherichia coli; test: Antibacterial activity against Escherichia coli C600 expressing ESBL SHV2; format: functional; summary of the method: as §2
[33] = system: Escherichia coli; test: Antibacterial activity against Escherichia coli C600 expressing ESBL TEM3; format: functional; summary of the method: as §2
[34] = system: Pseudomonas aeruginosa; test: Efficacy against Pseudomonas aeruginosa 93 pulmonary infection in mouse assessed as reduction in bacterial counts at 2 mg/kg, sc; format: functional, organism-based; design: dose 2 mg/kg; summary of the method: as §3
[35] = system: Pseudomonas aeruginosa; test: Antibacterial activity against Pseudomonas aeruginosa 93; format: functional; summary of the method: as §2
[36] = system: Escherichia coli; test: Antibacterial activity against Escherichia coli C600 expressing ESBL CTX-M18; format: functional; summary of the method: as §2
[37] = system: Pseudomonas aeruginosa; test: Antibacterial activity against Pseudomonas aeruginosa KG4001 producing MexEF-OprN efflux pump; format: functional; summary of the method: as §1

O=C(O)c1cn(C2CC2)c2cc(N3CCNCC3)c(F)cc2c1=O [CIPROFLOXACIN]
MIC50 [1]: 8 µg/mL (≈ 24.1 µM)
MIC90 [1]: 64 µg/mL (≈ 193 µM)
MIC50 [2]: 1 µg/mL (≈ 3.02 µM)
MIC90 [2]: 8 µg/mL (≈ 24.1 µM)
MIC50 [3]: 2 µg/mL (≈ 6.04 µM)
MIC90 [3]: 64 µg/mL (≈ 193 µM)
MIC50 [4]: 0.25 µg/mL (≈ 0.754 µM)
MIC90 [4]: 8 µg/mL (≈ 24.1 µM)

C[C@@H](O)[C@H]1C(=O)N2C(C(=O)O)=C(SCCNC=N)C[C@H]12 [IMIPENEM ANHYDROUS]
Activity [5]: Active
MIC50 [1]: 8 µg/mL (≈ 26.7 µM)
MIC90 [1]: 16 µg/mL (≈ 53.4 µM)
MIC [6]: 0.25 µg/mL (≈ 0.835 µM)
MIC [7]: 0.25 µg/mL (≈ 0.835 µM)
Activity [8]: Active
MIC [2]: 16 µg/mL (≈ 53.4 µM)
MIC50 [2]: 16 µg/mL (≈ 53.4 µM)
MIC90 [2]: 32 µg/mL (≈ 107 µM)
MIC [9]: 1 µg/mL (≈ 3.34 µM)
MIC50 [3]: 16 µg/mL (≈ 53.4 µM)
MIC90 [3]: 32 µg/mL (≈ 107 µM)
MIC [10]: 0.25 µg/mL (≈ 0.835 µM)
MIC [11]: 0.25 µg/mL (≈ 0.835 µM)
MIC [12]: 0.5 µg/mL (≈ 1.67 µM)
MIC [13]: 0.25 µg/mL (≈ 0.835 µM)
MIC [14]: 0.25 µg/mL (≈ 0.835 µM)
MIC [15]: 0.25 µg/mL (≈ 0.835 µM)
Activity [16]: Active
MIC [17]: 0.25 µg/mL (≈ 0.835 µM)
MIC [18]: 0.25 µg/mL (≈ 0.835 µM)
MIC [19]: 128 µg/mL (≈ 428 µM)
MIC [20]: 0.25 µg/mL (≈ 0.835 µM)
MIC [21]: 0.25 µg/mL (≈ 0.835 µM)
MIC [22]: 1 µg/mL (≈ 3.34 µM)
MIC [23]: 0.25 µg/mL (≈ 0.835 µM)
MIC [24]: 0.25 µg/mL (≈ 0.835 µM)
MIC [25]: 1 µg/mL (≈ 3.34 µM)
MIC [26]: 4 µg/mL (≈ 13.4 µM)
MIC [27]: 1 µg/mL (≈ 3.34 µM)
MIC [28]: 0.25 µg/mL (≈ 0.835 µM)
MIC [29]: 1 µg/mL (≈ 3.34 µM)
MIC [30]: 0.5 µg/mL (≈ 1.67 µM)
MIC [31]: 0.125 µg/mL (≈ 0.418 µM)
MIC [32]: 0.25 µg/mL (≈ 0.835 µM)
MIC50 [4]: 2 µg/mL (≈ 6.68 µM)
MIC90 [4]: 16 µg/mL (≈ 53.4 µM)
MIC [33]: 0.25 µg/mL (≈ 0.835 µM)
Activity [34]: Active
MIC [35]: 1 µg/mL (≈ 3.34 µM)
MIC [36]: 0.25 µg/mL (≈ 0.835 µM)
MIC [37]: 1 µg/mL (≈ 3.34 µM)
